From ChEMBL document CHEMBL4477201, “Imidazopyridine and Pyrazolopiperidine Derivatives as Novel Inhibitors of Serine Palmitoyl Transferase” (J Med Chem, 2016)
One block for each compound: values may come before it. The source made the active and inactive calls. The calls are words filed in the database; no cut-off is given here.

How the values were obtained:
[1] = Volume of distribution at steady state in Sprague-Dawley rat at 3 mg/kg,po; assay type: ADME, organism-based; conditions: in vivo
Outline: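 Male Sprague Dawley rats, fasted, single oral dose of 3 mg/kg. A parallel arm received 1 mg/kg IV. Plasma was sampled for pharmacokinetics over 0-24 hr. Steady-state volume of distribution is reported […], in mL/kg.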

[2] = Drug uptake in diet-induced obese C57Bl/6 mouse liver at 3 mg/kg, po qd for 4 weeks measured 6 hrs post last dose; assay type: ADME, organism-based; conditions: read-out: Drug uptake
Outline: (§1)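 Male DIO mice dosed orally for 4 weeks. Sacrificed 6 h after the last dose. Compound measured in serum (ng/mL) and liver (ng/g), and the liver:serum ratio calculated.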

[3] = system: Mus musculus; assay: Reduction in plasma C18:0 ceramide level in diet-induced obese C57BL6 mouse at 1 to 60 mg/kg administered daily through oral gavage for 28 days measured 2 hrs post last dose relative to lean control; assay type: functional, organism-based
Outline: (§2)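 DIO mice dosed orally for 28 days, with myriocin as positive control and lean mice as reference. Total and C18:0 plasma ceramides measured 2 h after the final dose.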

[4] = Drug uptake in diet-induced obese C57Bl/6 mouse liver at 60 mg/kg, po qd for 4 weeks measured 6 hrs post last dose; assay type: ADME, organism-based; conditions: read-out: Drug uptake; outline: as §1
[5] = Drug uptake in diet-induced obese C57Bl/6 mouse liver at 1 mg/kg, po qd for 4 weeks measured 6 hrs post last dose; assay type: ADME, organism-based; conditions: read-out: Drug uptake; outline: as §1
[6] = system: Rattus norvegicus; assay: Increase in HDL level in cholic acid/cholesterol-fed Sprague-Dawley rat model of dyslipidemia administered bid through oral gavage measured after 1 week by FPLC analysis relative to vehicle-treated control; assay type: functional, organism-based
Outline: (§3)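 Sprague Dawley rats fed a cholic acid/cholesterol diet for 14 days, then dosed orally BID for 7 days at five dose levels, n=6. Serum ceramides and VLDL and HDL cholesterol compared with vehicle (dose 0). Mean ± SEM; Dunnett's test, p<0.05.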

[7] = Toxicity in diet-induced obese C57Bl/6 mouse assessed as change in food intake at 1 to 60 mg/kg, po qd for 4 weeks; assay type: organism-based; conditions: in vivo, 672 h
Outline: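 Food intake monitored in DIO mice during 4 weeks of daily oral dosing.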

[8] = Half life in Sprague-Dawley rat at 1 mg/kg, iv; assay type: ADME, organism-based; conditions: in vivo
Outline: (§4)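 Single dose to fasted male Sprague Dawley rats, IV at 1 mg/kg or oral at 3 mg/kg. Plasma levels followed to derive AUC0-24hr, Cmax, half-life, Vdss and oral bioavailability.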

[9] = Half life in Sprague-Dawley rat at 3 mg/kg,po; assay type: ADME, organism-based; conditions: in vivo; outline: as §4
[10] = system: Mus musculus; assay: Reduction in total plasma ceramide level in diet-induced obese C57BL6 mouse administered daily through oral gavage for 28 days measured 2 hrs post last dose relative to lean control; assay type: functional, organism-based; outline: as §2
[11] = AUC (0 to 24 hrs) in Sprague-Dawley rat at 3 mg/kg,po; assay type: ADME, organism-based; parameters: time < 24 hr, dose 3 mg/kg, route oral; conditions: in vivo; outline: as §4
[12] = system: Mus musculus; assay: Reduction in total plasma ceramide level in C57BL6 mouse administered through gavage after 6 hrs by mass spectrometry relative to vehicle-treated control; assay type: functional
Outline: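 Normal C57bl6 mice given a single oral dose at six dose levels, n=3 per group. Plasma collected 6 h post dose. C16:0, C20:0, C22:0, C24:0 and C24:1 ceramides measured by mass spectrometry and summed; total reduction calculated versus vehicle. ED50 derived from the dose-response; mean ± SEM.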

[13] = target: T1, Serine palmitoyltransferase 1 (Homo sapiens, UniProt O15269); assay: Inhibition of human SPT1 expressed in microsomes of HEK293 cells incubated for 1hr by LC/MS analysis
T1 sequence (O15269 whole entry): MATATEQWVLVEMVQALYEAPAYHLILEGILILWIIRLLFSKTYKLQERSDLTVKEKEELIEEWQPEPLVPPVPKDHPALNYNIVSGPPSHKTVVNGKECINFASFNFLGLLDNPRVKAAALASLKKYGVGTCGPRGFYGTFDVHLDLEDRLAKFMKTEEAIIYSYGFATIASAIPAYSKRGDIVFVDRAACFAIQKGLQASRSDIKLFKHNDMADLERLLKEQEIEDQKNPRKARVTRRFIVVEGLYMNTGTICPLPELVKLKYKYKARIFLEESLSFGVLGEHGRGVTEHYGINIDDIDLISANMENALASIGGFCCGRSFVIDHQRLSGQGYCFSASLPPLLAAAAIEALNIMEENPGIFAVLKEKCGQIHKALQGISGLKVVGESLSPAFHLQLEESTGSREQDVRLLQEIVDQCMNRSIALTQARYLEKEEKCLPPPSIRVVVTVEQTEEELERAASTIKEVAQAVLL
Outline: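 SPT source was a microsomal fraction from HEK293 cells, with serine and palmitoyl coenzyme A as substrates. Formation of 3-ketodeoxysphinganine quantified by LC/MS. Inhibition determined at 10 concentrations per compound to give IC50.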

[14] = target: T1, Serine palmitoyltransferase 1; assay: (§5) Inhibition of SPT1 in human MCF7 cells assessed as suppression of 14C-serine incorporation into ceramide incubated for 2 hrs in presence of 4-HPR; assay type: cell-based
Outline: (§6)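 Human MCF-7 cells incubated 2 h with a range of compound concentrations or DMSO control media. Medium contained 14C-serine plus 25 uM 4-HPR to activate SPT. 14C-serine-labeled ceramide products quantified to give EC50.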

[15] = target: T2, Serine palmitoyltransferase 1 (Homo sapiens) (UniProt O15269); assay: as §5; assay type: cell-based; outline: as §6
T2 sequence (whole entry): T1 sequence (O15269 whole entry)

[16] = Cmax in Sprague-Dawley rat at 3 mg/kg,po; assay type: ADME, organism-based; parameters: dose 3 mg/kg, route oral; conditions: in vivo; outline: as §4
[17] = AUC (0 to 24 hrs) in Sprague-Dawley rat at 1 mg/kg, iv; assay type: ADME, organism-based; parameters: time < 24 hr, dose 1 mg/kg, route intravenous; conditions: in vivo; outline: as §4
[18] = Fraction unbound in rat; assay type: ADME
[19] = Toxicity in rat assessed as induction of gastric enteropathy during 14 days toxicology study; conditions: in vivo, 336 h
[20] = Drug uptake in diet-induced obese C57Bl/6 mouse serum at 1 mg/kg, po qd for 4 weeks measured 6 hrs post last dose; assay type: ADME, organism-based; conditions: read-out: Drug uptake; outline: as §1
[21] = Drug uptake in diet-induced obese C57Bl/6 mouse serum at 60 mg/kg, po qd for 4 weeks measured 6 hrs post last dose; assay type: ADME, organism-based; conditions: read-out: Drug uptake; outline: as §1
[22] = Lipophilicity, log P of compound; assay type: physicochemical; conditions: octanol/water
[23] = Ratio of drug uptake in diet-induced obese C57Bl/6 mouse liver to serum at 10 mg/kg, po qd for 4 weeks measured 6 hrs post last dose; assay type: ADME, organism-based; outline: as §1
[24] = system: Rattus norvegicus; assay: Reduction in total plasma ceramide level in cholic acid/cholesterol-fed Sprague-Dawley rat model of dyslipidemia at 30 to 60 mg/kg administered bid through oral gavage measured after 1 week by FPLC analysis relative to vehicle-treated control; assay type: functional, organism-based; outline: as §3
[25] = Volume of distribution at steady state in Sprague-Dawley rat at 1 mg/kg, iv; assay type: ADME, organism-based; conditions: in vivo, read-out: Vdss; outline: as §4
[26] = Dissociation constant, pKa of the compound; assay type: physicochemical
[27] = Ratio of drug uptake in diet-induced obese C57Bl/6 mouse liver to serum at 3 mg/kg, po qd for 4 weeks measured 6 hrs post last dose; assay type: ADME, organism-based; outline: as §1
[28] = Drug uptake in diet-induced obese C57Bl/6 mouse liver at 30 mg/kg, po qd for 4 weeks measured 6 hrs post last dose; assay type: ADME, organism-based; conditions: read-out: Drug uptake; outline: as §1
[29] = Ratio of drug uptake in diet-induced obese C57Bl/6 mouse liver to serum at 60 mg/kg, po qd for 4 weeks measured 6 hrs post last dose; assay type: ADME, organism-based; outline: as §1
[30] = Drug uptake in diet-induced obese C57Bl/6 mouse liver at 10 mg/kg, po qd for 4 weeks measured 6 hrs post last dose; assay type: ADME, organism-based; conditions: read-out: Drug uptake; outline: as §1
[31] = Cmax in Sprague-Dawley rat at 1 mg/kg, iv; assay type: ADME, organism-based; parameters: dose 1 mg/kg, route intravenous; conditions: in vivo; outline: as §4
[32] = system: Mus musculus; assay: Reduction in serum insulin AUC in diet-induced obese C57BL6 mouse at 1 to 60 mg/kg, po qd for 4 weeks by oral glucose tolerance test relative to lean control; assay type: functional, organism-based
Outline: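 After 4 weeks of oral dosing, DIO mice underwent an oral glucose tolerance test. Insulin and glucose AUC compared with lean mice; trend assessed by ANOVA trend analysis.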

[33] = Ratio of drug uptake in diet-induced obese C57Bl/6 mouse liver to serum at 1 mg/kg, po qd for 4 weeks measured 6 hrs post last dose; assay type: ADME, organism-based; outline: as §1
[34] = system: Rattus norvegicus; assay: Reduction in vLDL level in cholic acid/cholesterol-fed Sprague-Dawley rat model of dyslipidemia at 60 mg/kg administered bid through oral gavage measured after 1 week by FPLC analysis relative to vehicle-treated control; assay type: functional, organism-based; outline: as §3
[35] = system: Mus musculus; assay: Reduction in total liver ceramide level in diet-induced obese C57BL6 mouse at 1 to 60 mg/kg administered daily through oral gavage for 28 days measured 6 hrs post last dose relative to lean control; assay type: functional, organism-based
Outline: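 Liver total ceramide levels measured in DIO mice after 4 weeks of oral dosing.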

[36] = Oral bioavailability in Sprague-Dawley rat at 3 mg/kg; assay type: ADME, organism-based; conditions: in vivo; outline: as §4
[37] = Drug uptake in diet-induced obese C57Bl/6 mouse serum at 30 mg/kg, po qd for 4 weeks measured 6 hrs post last dose; assay type: ADME, organism-based; conditions: read-out: Drug uptake; outline: as §1
[38] = Drug uptake in diet-induced obese C57Bl/6 mouse serum at 3 mg/kg, po qd for 4 weeks measured 6 hrs post last dose; assay type: ADME, organism-based; conditions: read-out: Drug uptake; outline: as §1
[39] = Drug uptake in diet-induced obese C57Bl/6 mouse serum at 10 mg/kg, po qd for 4 weeks measured 6 hrs post last dose; assay type: ADME, organism-based; conditions: read-out: Drug uptake; outline: as §1
[40] = Ratio of drug uptake in diet-induced obese C57Bl/6 mouse liver to serum at 30 mg/kg, po qd for 4 weeks measured 6 hrs post last dose; assay type: ADME, organism-based; outline: as §1
[41] = system: Mus musculus; assay: Reduction in plasma C18:0 ceramide level in diet-induced obese C57BL6 mouse at 0.5 mg/kg administered daily through oral gavage for 28 days measured 2 hrs post last dose relative to lean control; assay type: functional, organism-based
Outline: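 DIO mice received daily oral doses for 4 weeks as part of a dose-response study. Plasma was sampled 2 h after the final dose. Total and C18:0 plasma ceramides were measured and compared with those of lean control mice. At the end of dosing, the same cohort underwent an oral glucose tolerance test.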

Vdss [1]: 1840 mL/kg
concentration at 6 h [2]: 789 ng/g
concentration at 6 h [4]: 181000 ng/g
concentration at 6 h [5]: 463 ng/g
half-life [8]: 128 min
half-life [9]: 88.8 min
AUC(0-t) at 24 h [11]: 2920 ng·h/mL
IC50 [13]: 5.19 nM
EC50 [14]: 977 nM
inhibition [15]: Dose-dependent effect
Cmax [16]: 1500 ng/mL
AUC(0-t) at 24 h [17]: 1270 ng·h/mL
fraction unbound [18]: < 0.02
concentration at 6 h [20]: 88 ng/mL
concentration at 6 h [21]: 3350 ng/mL
logP [22]: 3.97
Kp at 6 h [23]: 8
Vd [25]: 0.574 L/kg
pKa [26]: 4.73
Kp at 6 h [27]: 3
concentration at 6 h [28]: 6580 ng/g
Kp at 6 h [29]: 54
concentration at 6 h [30]: 2850 ng/g
Cmax [31]: 2540 ng/mL
Kp at 6 h [33]: 5
bioavailability [36]: 75%
concentration at 6 h [37]: 677 ng/mL
concentration at 6 h [38]: 264 ng/mL
concentration at 6 h [39]: 341 ng/mL
Kp at 6 h [40]: 10
Compound: CCCCCCC(=O)c1cc(-c2ccc(CC(=O)O)cc2)c2nccn2c1
Activity [3]: Active
Activity [6]: Dose-dependent effect
Activity [7]: Non-Toxic
Activity [10]: Dose-dependent effect
Activity [12]: Dose-dependent effect
ED50 ([12]; C57BL6, po): 1.04 mg/kg
Activity [19]: Toxic
Activity [24]: Active
Activity [32]: Active
Activity [34]: Active
Activity [35]: Active

Compound: CCCCCCC(=O)CCCCCC/C=C/C[C@@H](O)[C@H](O)[C@@](N)(CO)C(=O)O [MYRIOCIN]
Activity [41]: Active
EC50 [14]: 49.5 nM
